The text below walks through data of ChEMBL document CHEMBL4602651, “Development of selective mono or dual PROTAC degrader probe of CDK isoforms” (Eur J Med Chem, 2020).

Calls of active or inactive are those of the source. The calls are words filed in the database; no cut-off is given here.

Test [1] has as its system PC-3. The test is described as follows: Antiproliferative activity against AR-negative human PC3 cells assessed as reduction in cell viability after 5 days by CCK8 assay. The test is classed as functional, cell-based. The settings on record: PC-3, 120 h. In short, it runs like this: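 Cells seeded at 3 × 10^3 per well for 24 h, then dosed in 10-point, 3-fold serial dilution from 10 µM. CCK-8 added after 5 days, 4 h at 37 °C, absorbance at 450 nm. IC50 averaged from three separate determinations (at least two independent runs, duplicate wells). PC-3 grown in DMEM/F12 (1:1), LO2 in RPMI 1640, both with 10% FBS.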
For orientation: Formazan colour is commonly taken as a measure of viable cells.

The target of test [2] is T1, Protein cereblon/Cyclin-dependent kinase 2/Cyclin-dependent kinase 9 (Homo sapiens, UniProt P24941+P50750+Q96SW2). The test is described as follows: Protac activity at CRBN/CDK2/CDK9 in AR-negative human PC3 cells assessed as induction of CDK2 protein degradation after 24 hrs by Western blot analysis. It is filed as cell-based. The settings on record: PC-3. The gist of the method:
(§1)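 PC-3 cells exposed to a degrader concentration series, then immunoblotted for CDK2 and CDK9 versus β-tubulin. The figure legend gives 24 h exposure. DC50 taken as mean of 2 determinations from densitometry.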

The target in test [3] is T1, Protein cereblon/Cyclin-dependent kinase 2/Cyclin-dependent kinase 9. As to the kind of experiment: Protac activity at CRBN/CDK2/CDK9 in AR-negative human PC3 cells assessed as induction of CDK9 protein degradation after 24 hrs by Western blot analysis. The test is classed as cell-based. The settings on record: PC-3. In short, it runs like this: as §1
For orientation: Immunoblotting shows a protein as a band on a membrane.

The target of test [4] is T2, Protein cereblon/Cyclin-dependent kinase 9 (Homo sapiens) (UniProt P50750+Q96SW2). As to the kind of experiment: Protac activity at CRBN/CDK9 in AR-negative human PC3 cells assessed as induction of CDK9 protein degradation at 1 uM after 12 hrs by Western blot analysis. It is filed as cell-based. The settings on record: PC-3. The gist of the method:
(§2)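 PC-3 cells (DMEM/F12 1:1, 10% FBS, 1% pen/strep, 37 °C, 5% CO2) plated at 5 × 10^5 per well, exposed to compound for 12 h. RIPA lysates with protease inhibitors; 50 µg total protein run on 10% SDS-PAGE, transferred to PVDF, blocked in 5% milk/TBS-T. Probed with anti-CDK9 (1/1000), β-tubulin loading control, HRP secondary, chemiluminescence; bands scored as degradation detected or not.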

Test [5] concerns the target T2, Protein cereblon/Cyclin-dependent kinase 9 (Homo sapiens). As to the kind of experiment: Protac activity at CRBN/CDK9 in AR-negative human PC3 cells assessed as induction of CDK9 protein degradation at 30 uM after 12 hrs by Western blot analysis. The settings on record: PC-3. It is filed as cell-based. The gist of the method: as §2
For test [6], the target named is Protein cereblon/Cyclin-dependent kinase 2 (Homo sapiens) (UniProt P24941+Q96SW2). The test is described as follows: Protac activity at CRBN/CDK2 in AR-negative human PC3 cells assessed as induction of CDK2 protein degradation at 50 nM after 12 hrs by Western blot analysis. The test is classed as cell-based. The conditions noted are these: PC-3. The gist of the method:
(§3)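 PC-3 cells (5 × 10^5 per well) treated 12 h at single concentrations (50 nM, 500 nM, 1, 5 or 30 µM). RIPA lysates (50 µg) run on 10% SDS-PAGE and immunoblotted for CDK2, CDK5, CDK9 with β-tubulin loading control, then detected by chemiluminescence. Band intensities quantified densitometrically.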

The target in test [7] is T2, Protein cereblon/Cyclin-dependent kinase 9 (Homo sapiens). As to the kind of experiment: Protac activity at CRBN/CDK9 in AR-negative human PC3 cells assessed as induction of CDK9 protein degradation at 50 nM after 12 hrs by Western blot analysis. The test is classed as cell-based. The conditions noted are these: PC-3. In short, it runs like this:
as §2

In test [8] the target is T1, Protein cereblon/Cyclin-dependent kinase 2/Cyclin-dependent kinase 9. As to the kind of experiment: Protac activity at CRBN/CDK2/CDK9 in AR-negative human PC3 cells assessed as induction of CDK2 protein degradation at 1 uM after 12 hrs by Western blot analysis. It is filed as cell-based. The conditions noted are these: PC-3. The gist of the method: as §3
Test [9] has the same target. The test is described as follows: Protac activity at CRBN/CDK2/CDK9 in AR-negative human PC3 cells assessed as induction of CDK9 protein degradation at 1 uM after 12 hrs by Western blot analysis. The conditions noted are these: PC-3. The test is classed as cell-based. The gist of the method:
as §3

Test [10] has the same target. As to the kind of experiment: Protac activity at CRBN/CDK2/CDK9 in AR-negative human PC3 cells assessed as induction of CDK9 protein degradation at 30 uM after 12 hrs by Western blot analysis. The test is classed as cell-based. The settings on record: PC-3. The gist of the method: as §3

T2 sequence (P50750 whole entry, looked up): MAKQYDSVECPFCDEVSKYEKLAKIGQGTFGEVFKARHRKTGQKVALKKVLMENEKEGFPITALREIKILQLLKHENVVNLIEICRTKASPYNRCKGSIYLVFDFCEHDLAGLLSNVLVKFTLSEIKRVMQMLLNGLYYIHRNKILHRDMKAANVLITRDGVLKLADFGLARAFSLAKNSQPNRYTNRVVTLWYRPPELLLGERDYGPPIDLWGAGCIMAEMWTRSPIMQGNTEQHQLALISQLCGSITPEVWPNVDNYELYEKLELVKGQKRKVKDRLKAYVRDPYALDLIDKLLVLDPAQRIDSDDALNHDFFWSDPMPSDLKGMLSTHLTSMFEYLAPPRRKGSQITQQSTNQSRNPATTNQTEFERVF
T2 sequence (Q96SW2 whole entry, looked up): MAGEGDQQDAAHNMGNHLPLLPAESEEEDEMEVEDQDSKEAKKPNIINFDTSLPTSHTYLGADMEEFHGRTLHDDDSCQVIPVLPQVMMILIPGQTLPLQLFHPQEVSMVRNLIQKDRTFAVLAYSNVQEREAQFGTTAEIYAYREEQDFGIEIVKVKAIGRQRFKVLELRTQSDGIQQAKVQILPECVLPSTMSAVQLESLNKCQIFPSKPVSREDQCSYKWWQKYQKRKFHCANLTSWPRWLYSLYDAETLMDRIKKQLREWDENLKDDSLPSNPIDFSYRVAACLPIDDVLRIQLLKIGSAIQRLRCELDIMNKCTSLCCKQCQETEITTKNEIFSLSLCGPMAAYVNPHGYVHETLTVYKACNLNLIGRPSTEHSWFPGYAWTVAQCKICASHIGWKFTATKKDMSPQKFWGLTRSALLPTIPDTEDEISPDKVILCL

Consider `O=C(CCC(=O)N1CCC(NC(=O)c2n[nH]cc2NC(=O)c2c(Cl)cccc2Cl)CC1)NCCCCCCNc1cccc2c1C(=O)N(C1CCC(=O)NC1=O)C2=O` (stereo not drawn), for which the IC50 in test [1] is 14.6 µM.
Take `O=C(CCC(=O)N1CCC(NC(=O)c2n[nH]cc2NC(=O)c2c(Cl)cccc2Cl)CC1)NCCNc1cccc2c1C(=O)N(C1CCC(=O)NC1=O)C2=O` (stereo not drawn): in [1], the half-maximal inhibitory concentration (IC50) came out at 5.95 µM.
Same read-out and setting: the value for `O=C(CCC(=O)N1CCC(NC(=O)c2n[nH]cc2NC(=O)c2c(Cl)cccc2Cl)CC1)NCCCOCCOCCOCCCNC(=O)COc1cccc2c1C(=O)N(C1CCC(=O)NC1=O)C2=O` (stereo not drawn) was 2.02 µM.
Take `O=C(CCC(=O)N1CCN(Cc2ccc(NC(=O)c3n[nH]cc3Nc3ncnc4[nH]ccc34)cc2)CC1)NCCCOCCOCCOCCCNC(=O)COc1cccc2c1C(=O)N(C1CCC(=O)NC1=O)C2=O` (stereo not drawn): the IC50 in test [1] was determined as 18.3 µM. Moreover, the outcome in [2] and in test [3] was inactive.
On to `O=C(CCC(=O)N1CCC(NC(=O)c2n[nH]cc2NC(=O)c2c(Cl)cccc2Cl)CC1)NCCCCCCNC(=O)COc1cccc2c1C(=O)N(C1CCC(=O)NC1=O)C2=O` (stereo not drawn), for which the IC50 in [1] came out at 1.31 µM.
Regarding `O=C(COc1cccc2c1C(=O)N(C1CCC(=O)NC1=O)C2=O)NCCOCCOCC(=O)N1CCN(Cc2ccc(NC(=O)c3n[nH]cc3Nc3ncnc4[nH]ccc34)cc2)CC1` (stereo not drawn), the outcome in test [4], in test [5], in test [6] and in test [7] was Active. For the same compound, the half-inhibitory concentration (IC50) in [1] amounted to 3.54 µM.
As to `O=C(CCC(=O)N1CCN(Cc2ccc(NC(=O)c3n[nH]cc3Nc3ncnc4[nH]ccc34)cc2)CC1)NCCCCCCNc1cccc2c1C(=O)N(C1CCC(=O)NC1=O)C2=O` (stereo not drawn), the outcome in test [4], in [5], in test [6] and in test [7] was Active. Further, the IC50 in test [1] was 3.6 µM.
Regarding `O=C(COc1cccc2c1C(=O)N(C1CCC(=O)NC1=O)C2=O)NCCCCCC(=O)N1CCN(Cc2ccc(NC(=O)c3n[nH]cc3Nc3ncnc4[nH]ccc34)cc2)CC1` (stereo not drawn), the result in test [8], in [6], in [7], in test [9] and in test [10] was Active. In addition, the IC50 in [1] was found to be 0.54 µM.
With `O=C(CCC(=O)N1CCC(NC(=O)c2n[nH]cc2NC(=O)c2c(Cl)cccc2Cl)CC1)NCCCCNc1cccc2c1C(=O)N(C1CCC(=O)NC1=O)C2=O` (stereo not drawn), the IC50 in test [1] is 23.3 µM.
As to `O=C(CCC(=O)N1CCN(Cc2ccc(NC(=O)c3n[nH]cc3Nc3ncnc4[nH]ccc34)cc2)CC1)NCCNC(=O)COc1cccc2c1C(=O)N(C1CCC(=O)NC1=O)C2=O` (stereo not drawn), the outcome in test [4] and in [5] was Active. Also, in test [1], the IC50 worked out at 8.03 µM.
`O=C(CCC(=O)N1CCN(Cc2ccc(NC(=O)c3n[nH]cc3Nc3ncnc4[nH]ccc34)cc2)CC1)NCCCCNC(=O)COc1cccc2c1C(=O)N(C1CCC(=O)NC1=O)C2=O` (stereo not drawn): the IC50 in test [1] came to 13.4 µM. For the same compound, the outcome in test [2] and in test [3] was inactive.
Take `O=C(COc1cccc2c1C(=O)N(C1CCC(=O)NC1=O)C2=O)NCCCC(=O)N1CCN(Cc2ccc(NC(=O)c3n[nH]cc3Nc3ncnc4[nH]ccc34)cc2)CC1` (stereo not drawn): the outcome in [8], in test [9] and in test [10] was Active. The IC50 in test [1] worked out at 2.21 µM.
As to `O=C(CCC(=O)N1CCN(Cc2ccc(NC(=O)c3n[nH]cc3Nc3ncnc4[nH]ccc34)cc2)CC1)NCCCCCCNC(=O)COc1cccc2c1C(=O)N(C1CCC(=O)NC1=O)C2=O` (stereo not drawn), the IC50 in [1] worked out at 7.3 µM. The result in test [2] and in [3] was inactive.
`O=C(NC1CCNCC1)c1n[nH]cc1NC(=O)c1c(Cl)cccc1Cl` [AT-7519]: the IC50 in test [1] came to 0.71 µM.

As a reminder, the IC50 is the midpoint of a concentration-inhibition curve.
